Measurements: ChEMBL document CHEMBL1127562, “N-substituted spirosuccinimide, spiropyridazine, spiroazetidine, and acetic acid aldose reductase inhibitors derived from isoquinoline-1,3-diones. 2” (J Med Chem, 1994)
One block for each compound: values may come before it. Activity calls are given as the source filed them. The rule behind the calls is not given here.

Tests used:
[1] = target: Aldo-keto reductase family 1 member B1 (Bos taurus) (UniProt P16116); test: Inhibition of aldose reductase activity in partially purified bovine lens preparation at 10e-5 M
Outline: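 Partially purified bovine lens aldose reductase. Reduction of DL-glyceraldehyde substrate followed spectrophotometrically. Activity expressed as average inhibition at the tested concentrations, 1×10^-5, 1×10^-6, 1×10^-7 and 4×10^-6 M as printed; IC50 in M where given.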

Rattus norvegicus [2] = test: Tested for in vivo inhibition of galactitol accumulation in the sciatic nerve of galactose-fed rats at the dose of 1.0 (mg/kg/day); NS=Not significant; type: functional, organism-based
Outline: (§1)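 Rats were given a 20% galactose diet for 4 days, with the test compound administered in the diet. Sciatic nerve galactitol accumulation was measured, and activity is given as % inhibition at the stated daily dose (mg/kg/day). Values are mean ± SEM, n = 6 animals; p < 0.01 unless indicated. NS means no significant inhibition of polyol accumulation.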

Rattus norvegicus [3] = test: Tested for in vivo inhibition of galactitol accumulation in the sciatic nerve of galactose-fed rats at the dose of 25.1 (mg/kg/day); NS=Not significant; type: functional, organism-based; outline: as §1
[4] = target: Aldo-keto reductase family 1 member B1 (Bos taurus) (UniProt P16116); test: Inhibition of aldose reductase activity in partially purified bovine lens preparation at 4*10 e-8 M
Rattus norvegicus [5] = test: Tested for in vivo inhibition of galactitol accumulation in the lens of galactose-fed rats at the dose of 26.1 (mg/kg/day); NS=Not significant; type: functional, organism-based; settings: Lens of camera-type eye
Rattus norvegicus [6] = test: Tested for in vivo inhibition of galactitol accumulation in the sciatic nerve of galactose-fed rats at the dose of 26.1 (mg/kg/day); NS=Not significant; type: functional, organism-based; outline: as §1
Rattus norvegicus [7] = test: Tested for in vivo inhibition of galactitol accumulation in the lens of galactose-fed rats at the dose of 24.9 (mg/kg/day); NS=Not significant; type: functional, organism-based; settings: Lens of camera-type eye
Rattus norvegicus [8] = test: Tested for in vivo inhibition of galactitol accumulation in the sciatic nerve of galactose-fed rats at the dose of 24.9 (mg/kg/day); type: functional; outline: as §1
Rattus norvegicus [9] = test: Tested for in vivo inhibition of galactitol accumulation in the lens of galactose-fed rats at the dose of 47.7 (mg/kg/day); NS=Not significant; type: functional, organism-based; settings: Lens of camera-type eye
Rattus norvegicus [10] = test: Tested for in vivo inhibition of galactitol accumulation in the sciatic nerve of galactose-fed rats at the dose of 47.7 (mg/kg/day); NS=Not significant; type: functional, organism-based; outline: as §1
Rattus norvegicus [11] = test: Tested for in vivo inhibition of galactitol accumulation in the sciatic nerve of galactose-fed rats at the dose of 24.9 (mg/kg/day); NS=Not significant; type: functional, organism-based; outline: as §1
Rattus norvegicus [12] = test: Tested for in vivo inhibition of galactitol accumulation in the sciatic nerve of galactose-fed rats at the dose of 50 (mg/kg/day); type: functional
Outline: (§2)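 Rats fed a 20% galactose diet for 4 days, with test compound given in the diet at the stated daily dose (mg/kg/day). Read-out is inhibition of galactitol (polyol) accumulation in sciatic nerve. Values are % inhibition, mean ± SEM of six animals; p < 0.01 unless marked (some p < 0.05). NS = no significant inhibition of polyol accumulation. Tolrestat was the reference standard.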

Rattus norvegicus [13] = test: Tested for in vivo inhibition of galactitol accumulation in the lens of galactose-fed rats at the dose of 50 (mg/kg/day); type: functional, Lens of camera-type eye
Rattus norvegicus [14] = test: Tested for in vivo inhibition of galactitol accumulation in the lens of galactose-fed rats at the dose of 25.2 (mg/kg/day); NS=Not significant; type: functional, organism-based; settings: Lens of camera-type eye
Rattus norvegicus [15] = test: Tested for in vivo inhibition of galactitol accumulation in the sciatic nerve of galactose-fed rats at the dose of 25.2 (mg/kg/day); NS=Not significant; type: functional, organism-based; outline: as §1
Rattus norvegicus [16] = test: Tested for in vivo inhibition of galactitol accumulation in the sciatic nerve of galactose-fed rats at the dose of 1.0 (mg/kg/day); NS=Not significant
Rattus norvegicus [17] = test: Tested for in vivo inhibition of galactitol accumulation in the lens of galactose-fed rats at the dose of 87.3 (mg/kg/day); NS=Not significant; type: functional, organism-based; settings: Lens of camera-type eye
Outline: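 Galactosemic rats were fed 20% galactose for 4 days, with the compound mixed into the diet. […] galactitol accumulation was measured, and activity is given as % inhibition at the stated daily dose (mg/kg/day). Values are mean ± SEM of six animals; p < 0.01 unless indicated. NS means no significant inhibition of polyol accumulation.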

Rattus norvegicus [18] = test: Tested for in vivo inhibition of galactitol accumulation in the sciatic nerve of galactose-fed rats at the dose of 87.3 (mg/kg/day); NS=Not significant; type: functional, organism-based; outline: as §2
Rattus norvegicus [19] = test: Tested for in vivo inhibition of galactitol accumulation in the lens of galactose-fed rats at the dose of 25.1 (mg/kg/day); NS=Not significant; type: functional, organism-based; settings: Lens of camera-type eye
Rattus norvegicus [20] = test: Tested for in vivo inhibition of galactitol accumulation in the lens of galactose-fed rats at the dose of 47.2 (mg/kg/day); NS=Not significant; type: functional, organism-based; settings: Lens of camera-type eye
Rattus norvegicus [21] = test: Tested for in vivo inhibition of galactitol accumulation in the sciatic nerve of galactose-fed rats at the dose of 47.2 (mg/kg/day); NS=Not significant; type: functional, organism-based; outline: as §1
Rattus norvegicus [22] = test: Tested for in vivo inhibition of galactitol accumulation in the sciatic nerve of galactose-fed rats at the dose of 55 (mg/kg/day); NS=Not significant; type: functional, organism-based; outline: as §2

Structure (SMILES): CCCN1C(=O)CC2(C1=O)C(=O)N(Cc1ccc(Br)cc1F)C(=O)c1ccccc12 (stereo not drawn)
inhibition [1]: inactive | inhibition (Rattus norvegicus [2]): inactive

Structure (SMILES): O=C1Cc2c(n(Cc3ccc(Br)cc3F)c(=O)c3ccccc23)O1
inhibition [4]: 32% | inhibition (Rattus norvegicus [7]): inactive | inhibition (Rattus norvegicus [11]): inactive

Structure (SMILES): CC(C)=NN1C(=O)CC2(C(=O)N(Cc3nc4cc(C(F)(F)F)ccc4s3)C(=O)c3ccccc32)C1=O (stereo not drawn)
inhibition [1]: inactive | Inhibition (Rattus norvegicus [12]): 95% | Inhibition (Rattus norvegicus [13]): 37%

Structure (SMILES): CCN1C(=O)CC2(C1=O)C(=O)N(Cc1nc3cc(C(F)(F)F)ccc3s1)C(=O)c1ccc(F)cc12 (stereo not drawn)
inhibition [1]: inactive

Structure (SMILES): CCCN1C(=O)CC2(C1=O)C(=O)N(Cc1ccc(Br)cc1F)C(=O)c1ccc(F)cc12 (stereo not drawn)
inhibition (Rattus norvegicus [16]): inactive | inhibition [1]: inactive

Structure (SMILES): CC(=O)NN1C(=O)CC2(C(=O)N(Cc3nc4cc(C(F)(F)F)ccc4s3)C(=O)c3ccccc32)C1=O (stereo not drawn)
inhibition [1]: inactive | Inhibition (Rattus norvegicus [12]): 94% | Inhibition (Rattus norvegicus [13]): 40%

Structure (SMILES): CCN1C(=O)CC2(C1=O)C(=O)N(Cc1ccc(Br)cc1F)C(=O)c1ccc(F)cc12 (stereo not drawn)
inhibition [1]: inactive

Structure (SMILES): O=C1c2ccccc2C2(CC(=O)N(N=C3CCOCC3)C2=O)C(=O)N1Cc1nc2cc(C(F)(F)F)ccc2s1 (stereo not drawn)
inhibition [1]: inactive | Inhibition (Rattus norvegicus [12]): 94% | Inhibition (Rattus norvegicus [13]): 41%

The next lines start with results.

inhibition [1]: 45%
Structure (SMILES): CC1(CC(=O)O)C(=O)N(Cc2ccc(Cl)c(Cl)c2)C(=O)c2ccccc21 (stereo not drawn)

inhibition [1]: inactive
Structure (SMILES): CN1C(=O)CC2(C1=O)C(=O)N(Cc1ccc(C(F)(F)F)cc1)C(=O)c1ccccc12 (stereo not drawn)
inhibition (Rattus norvegicus [3]): inactive

inhibition [4]: 30%
Structure (SMILES): O=C(O)CC1C(=O)N(Cc2ccc(Br)cc2F)C(=O)c2cc(Cl)ccc21 (stereo not drawn)
inhibition (Rattus norvegicus [5]): inactive | inhibition (Rattus norvegicus [6]): inactive

inhibition [4]: 80%
Structure (SMILES): O=C(O)CC1C(=O)N(Cc2ccc(Br)cc2F)C(=O)c2ccc(F)cc21 (stereo not drawn)
inhibition (Rattus norvegicus [7]): inactive | Inhibition (Rattus norvegicus [8]): 47%

inhibition [1]: 67%
Structure (SMILES): COC(=O)NC(=O)CC1C(=O)N(C)C(=O)c2ccc([N+](=O)[O-])cc21 (stereo not drawn)
inhibition (Rattus norvegicus [9]): inactive | inhibition (Rattus norvegicus [10]): inactive

inhibition [1]: 72%
Structure (SMILES): COC(=O)NC(=O)CC1C(=O)N(C)C(=O)c2cc(OC)ccc21 (stereo not drawn)
inhibition (Rattus norvegicus [14]): inactive | inhibition (Rattus norvegicus [15]): inactive

inhibition [1]: inactive
Structure (SMILES): NC(=O)CC1C(=O)N(Cc2ccc(Br)cc2F)C(=O)c2ccccc21 (stereo not drawn)
inhibition (Rattus norvegicus [14]): inactive | inhibition (Rattus norvegicus [15]): inactive

inhibition [1]: 43%
Structure (SMILES): O=C(O)CC1C(=O)N(Cc2ccc(C(F)(F)F)cc2)C(=O)c2ccccc21 (stereo not drawn)

inhibition [1]: inactive
Structure (SMILES): CCN1C(=O)c2ccccc2C(CC(=O)NC(=O)OC)C1=O (stereo not drawn)
inhibition (Rattus norvegicus [17]): inactive | inhibition (Rattus norvegicus [18]): inactive

inhibition [1]: 80%
Structure (SMILES): CCNC(=O)CC1C(=O)N(Cc2ccc(Br)cc2F)C(=O)c2ccc(F)cc21 (stereo not drawn)
inhibition (Rattus norvegicus [19]): inactive | inhibition (Rattus norvegicus [3]): inactive

inhibition [1]: 53%
Structure (SMILES): COC(=O)NC(=O)CC1C(=O)N(C)C(=O)c2ccc(OC)cc21 (stereo not drawn)
inhibition (Rattus norvegicus [20]): inactive | inhibition (Rattus norvegicus [21]): inactive

inhibition [1]: inactive
Structure (SMILES): CN1NC(=O)C2(CC1=O)C(=O)N(Cc1ccc(Br)cc1F)C(=O)c1ccccc12 (stereo not drawn)
inhibition (Rattus norvegicus [22]): inactive
